# High-throughput results deposited in PubChem BioAssay by The Scripps Research Institute Molecular Screening Center.
# OX1R antag-1: human HCRTR1 antagonism. O43613. 0.43% of 330,000 active. inhibition, % at 5 µM. CHO/OX1R cells, Fluo-8 calcium fluorescence, orexin A;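 active = inhibition above its plate's threshold, mean inhibition of all tested compounds on the plate plus 3 SD, cut at about 37% in these data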;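 note: 0% = orexin A challenge wells and 100% = SB-334867-A antagonist wells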
# Target sequence (O43613 whole entry, looked up): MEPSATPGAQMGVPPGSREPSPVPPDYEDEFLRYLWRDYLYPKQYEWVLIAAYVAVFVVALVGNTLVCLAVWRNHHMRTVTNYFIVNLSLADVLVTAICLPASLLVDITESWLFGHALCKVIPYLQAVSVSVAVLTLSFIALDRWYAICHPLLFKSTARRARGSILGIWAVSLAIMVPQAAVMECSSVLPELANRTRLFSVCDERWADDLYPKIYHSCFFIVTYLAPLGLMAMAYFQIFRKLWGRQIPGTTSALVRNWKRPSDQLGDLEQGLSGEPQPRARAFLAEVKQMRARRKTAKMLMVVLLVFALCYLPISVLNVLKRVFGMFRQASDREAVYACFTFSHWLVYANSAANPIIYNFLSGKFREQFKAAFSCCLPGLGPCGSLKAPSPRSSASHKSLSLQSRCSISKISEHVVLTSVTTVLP
# TAAR1 agonist: agonists of human TAAR1; Q96RJ0; CHO RD-HGA16 TAAR1, Fluo-8 calcium fluorescence; vehicle wells 0%, saturating PEA agonist 100%; activation, % at 3 µM; 0.99% of 360,000 active; AID 624467;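 active = activation above the mean activation of all test compounds in the run plus 3 SD, cut at about 38% in these data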
# Target sequence (Q96RJ0 whole entry, looked up): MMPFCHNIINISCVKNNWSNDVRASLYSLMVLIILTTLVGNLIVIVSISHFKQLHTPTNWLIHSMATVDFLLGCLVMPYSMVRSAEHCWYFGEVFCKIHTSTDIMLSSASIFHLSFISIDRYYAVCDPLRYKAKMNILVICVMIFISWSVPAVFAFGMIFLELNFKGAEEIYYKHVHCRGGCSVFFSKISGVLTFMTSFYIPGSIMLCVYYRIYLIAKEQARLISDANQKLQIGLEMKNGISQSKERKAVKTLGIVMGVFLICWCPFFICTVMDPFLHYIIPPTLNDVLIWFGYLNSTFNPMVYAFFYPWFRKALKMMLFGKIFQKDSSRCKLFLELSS
#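 Assay system: CHO-derived RD-HGA16 cells with stable Gα16 and human TAAR1; timing: 17-24 h seeding, 75 min 37 °C dye, 30 min RT; read-out: % activation from peak over basal fluorescence ratio, DMSO-to-PEA scaled; measured by: kinetic Fluo-8 calcium fluorescence; benchmarks: low control DMSO, high control PEA (EC100); doses: 3 µM single concentration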
# CHO parental Ca: signal in parental CHO cells, OX1R antagonist counter-screen; inhibition, % at 5.6 µM; AID 463079; 0.63% of 330,000 active; parental CHO-K1, ATP-induced calcium, Fluo-8 fluorescence;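 active = inhibition above that plate's mean sample inhibition plus 3 SD, cut at about 26% in these data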;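 note: 0% = ATP-challenged DMSO wells and 100% = DMSO wells without ATP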
#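 test system = CHO parental line | reagent = ATP stimulus | measured by = intracellular calcium via Fluo-8 no-wash fluorescent dye | control set = ATP and no-ATP DMSO wells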
# OX1R antag-2: OX1R (human) antagonism | OX1R-expressing cells, FRET antagonist read-out | O43613 | 1.8% of 330,000 active | inhibition, % at 6.6 µM | AID 485270; in the data active = inhibition mostly above about 38%, no sharp cut-off; inactive = mostly below about 40%;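 note: 0% = agonist challenge alone and 100% = reference antagonist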
# TAAR1 antagonist: antagonists of human TAAR1 | 1.5% of 360,000 active | AID 624466 | inhibition, % at 3 µM | CHO RD-HGA16 TAAR1, Fluo-8 calcium fluorescence, antagonist | Q96RJ0;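 active = inhibition above a per-plate cutoff, the mean inhibition of test compounds on that plate plus 3 SD, cut at about 49% in these data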;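 note: 0% = DMSO plus EC80 beta-PEA response and 100% = DMSO alone without agonist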
#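 Test system – hTAAR1-expressing CHO RD-HGA16 cells, Gα16-coupled · Reagent – β-PEA at EC80 concentration, post-compound challenge · Compound dosing – 3 µM, single point · Timing – 140 s kinetic read after compound, 140 s after agonist · Detection – Fluo-8 intracellular calcium dye fluorescence, real-time kinetic reads · Control set – DMSO and EC80 PEA controls · Repeats – n of 1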
# GPR7 antag: antagonists of human GPR7 (neuropeptides B/W receptor 1) | GPR7-expressing cells, fluorescence antagonist assay | 1.1% of 290,000 active | P48145 | inhibition, % at 4.4 µM; in the data active = inhibition above about 16%, passing the limit was not always enough;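 note: cells stimulated with the agonist NPW; 0% = agonist with vehicle and 100% = vehicle without agonist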
# TAAR1 nonsel count: nonselective antagonism, TAAR1 counter-screen | shares compounds with TAAR1 antagonist | counterscreen cell line, calcium fluorescence, antagonist mode | inhibition, % at 3 µM | 77% of 2,400 active | AID 651780; in the data active = inhibition above about 22%;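 note: CHO-Ga16 host cells stimulated with ATP at an EC80 level; 0% = agonist EC80 plus vehicle and 100% = vehicle without agonist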
# TAAR1 antag conf: human TAAR1 antagonism, confirmed; AID 651785; shares compounds with TAAR1 antagonist; TAAR1-expressing cells, fluorescence antagonist read-out; inhibition, % at 3 µM; 40% of 2,400 active; in the data active = inhibition above about 49%;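 note: CHO-Ga16 host cells challenged with agonist PEA near its EC80; 0% = agonist at EC80 plus vehicle and 100% = vehicle with no agonist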
# Ga16 ag counter: counter-screen for TAAR1 antagonists: nonselective Ga16 agonists; shares compounds with TAAR1 antagonist; 18% of 2,400 active; activation, % at 3 µM; Ga16-expressing cells, calcium fluorescence, agonist counterscreen; in the data active = activation above about 12%;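 note: 0% = vehicle wells and 100% = saturating stimulus response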
# TAAR1 ag counter: counter-screen for human TAAR1 antagonists: TAAR1 agonists. shares compounds with TAAR1 antagonist. 2% of 2,400 active. hTAAR1 cell line, fluorescence activation, agonist mode. activation, % at 3 µM. AID 651955; in the data active = activation above about 37%;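 note: CHO cells stably expressing TAAR1 with calcium dye readout; 0% = DMSO vehicle and 100% = full agonist response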
# An asterisk follows results filed as active; / = no result given. Most compounds without a hit are left out; they make up all but 4.6% or so of the library.
SMILES,OX1R antag-1,TAAR1 agonist,CHO parental Ca,OX1R antag-2,TAAR1 antagonist,GPR7 antag,TAAR1 nonsel count,TAAR1 antag conf,Ga16 ag counter,TAAR1 ag counter
O=C(Oc1ccccc1C(=O)Oc1ccccc1)c1cccnc1,1.4,2.4,-3.4,8.1,1.8,-10.3,/,/,/,/
CCN(CC(=O)Nc1ccc(NC(C)=O)cc1)C(=O)c1ccc(N(C)S(=O)(=O)c2ccc(C)cc2)cc1,/,-3.9,/,/,101.3*,/,0.6,-2.2,1.3,-2.4
O=C(COC(=O)c1ccccc1[N+](=O)[O-])c1ccc2c(c1)OCO2,-10.2,5.3,2.9,13.8,3.0,/,/,/,/,/
O=C1c2ccccc2NC(c2cc(Cl)cc(Cl)c2O)N1CCc1ccccn1 (configuration not stated),/,7.9,/,/,-12.9,/,/,/,/,/
CCOc1ccccc1NC(=O)c1ccc2c(c1)C(=O)N(CC)C2=O,-26.7,1.0,-14.0,11.8,-2.7,-8.4,/,/,/,/
COc1ccc(Nc2cc(C(=O)NCc3ccco3)c3ccccc3n2)c(OC)c1,-27.7,8.1,-13.7,17.6,50.8*,2.1,9.1,23.6,6.3,3.4
O=C(C[C@@H]1CC[C@@H](NC(=O)Nc2cccc(F)c2)[C@@H](CO)O1)NCC1CCCCC1,/,0.0,/,/,-7.7,/,/,/,/,/
Fc1ccc(C2N(c3ccccc3)C(=S)N3CCCN23)cc1 (configuration not stated),-13.5,2.5,-9.0,4.0,-15.9,-7.6,/,/,/,/
COc1ccc(CNC(=O)Nc2nc(C(N)CCc3ccccc3)cs2)cc1 (configuration not stated),/,21.1,/,/,31.2,/,/,/,/,/
COc1cccc2sc3ccc(C#CC4(O)CCCCC4)cc3c(=O)c12,-27.5,16.5,-23.2,11.0,60.0*,-10.1,22.2*,31.4,5.7,3.6
COC(=O)[C@]12CCCCC=C1N(Cc1cccc3ccccc13)C(=O)[C@H](CC(=O)N1CCCCC1)C2,/,8.2,/,/,62.3*,/,21.7*,42.4,6.7,10.0
CC(=O)N1C[C@@H](CN2C(=O)CCC2=O)[C@@H]2C[C@H]1c1ccccc1N2C,/,1.9,/,/,-1.8,/,/,/,/,/
CC(=O)Nc1cc(-c2ccc(CO)cc2)cn2c(-c3cccc(C(F)(F)F)c3)cnc12,/,13.2,/,/,69.6*,/,36.3*,50.6*,9.6,15.1
C/C(=N\NC(=O)c1cc2ccccc2cc1O)c1cc2ccccc2o1,3.6,18.9,-6.4,7.7,60.0*,-10.0,62.0*,88.1*,37.0*,34.2
CCc1nc2c(OCc3ccc(Cl)cc3Cl)cccn2c1N(C)C(C)=O,/,5.2,/,/,-19.6,/,/,/,/,/
O=C(Cc1n[nH]c(=O)c2ccccc12)OCC(=O)c1ccc(F)cc1,-24.9,2.1,-9.8,19.8,-21.4,/,/,/,/,/
CC(C)(C)OC(=O)NCc1ccc(CNC(=O)c2[nH]cnc2C(=O)N[C@@H](Cc2ccccc2)C(=O)OCc2ccccc2)cc1,-10.1,3.3,3.6,10.0,32.7,-18.7,/,/,/,/
COc1ccc(Br)cc1CN(C)C(=O)c1ccccc1OCc1c(C)noc1C,-24.8,9.4,-39.7,10.9,57.0*,/,23.2*,33.2,6.8,4.0
CCOC(=O)C1=C[C@@H](CC)N(S(=O)(=O)c2ccc([N+](=O)[O-])cc2)[C@H]1c1ccccc1,/,-0.1,/,/,72.1*,/,30.2*,37.9,2.0,4.1
O=c1c2ccccc2nc2c3ccccc3c(NCc3cccnc3)nn12,-15.8,4.5,-18.9,56.0,-14.7,-7.7,/,/,/,/
Cc1nn2c(C)c(C(=O)Nc3ccccc3)cnc2c1-c1ccccc1,-35.4,13.9,-10.0,4.5,58.2*,-16.2,24.8*,42.4,10.2,8.5
COc1cccc(/C=C2\SC(=S)N(CCCC(=O)N3CCCCC3CCO)C2=O)c1 (configuration not stated),-31.0,7.2,-38.8,1.3,54.7*,-18.2,28.6*,28.1,11.6*,6.7
O=C(O)c1cccc(NC(=O)c2cn(-c3ccccc3)nc2-c2cc3ccccc3o2)c1,19.4,11.9,17.6,16.3,63.7*,-4.1,38.7*,42.2,6.4,4.5
Cc1ccccc1-c1ccc2c(c1)O[C@H](CN(C)C(=O)C1CC1)[C@@H](C)CN([C@@H](C)CO)S2(=O)=O,/,0.5,/,/,7.7,/,/,/,/,/
CCOC(=O)C1=C[C@@H](C(C)(C)C)N(S(=O)(=O)c2ccc([N+](=O)[O-])cc2)[C@H]1c1ccccc1Cl,/,-0.8,/,/,2.1,/,/,/,/,/
SMILES,OX1R antag-1,TAAR1 agonist,CHO parental Ca,OX1R antag-2,TAAR1 antagonist,GPR7 antag,TAAR1 nonsel count,TAAR1 antag conf,Ga16 ag counter,TAAR1 ag counter
COc1ccc2[nH]c3c(=O)n(/N=C/[C@H]4C(C)C=C(C)CC4C)c(=O)[nH]c3c2c1 (some centres not stated),-18.2,18.3,-8.3,24.4,60.2*,15.0,34.4*,48.2,9.2,10.3
CCOC(=O)C1CSCCS(=O)(=O)N1Cc1cc(F)ccc1Br (configuration not stated),/,1.4,/,/,-10.3,/,/,/,/,/
O=C(CCN1C(=O)/C(=C\c2ccccc2Cl)SC1=S)Nc1cccnc1,-19.0,12.1,-7.2,41.4,49.9*,-23.9,47.7*,69.2*,17.8*,22.6
Cc1ccc(-c2csc(N3CCN(CCCn4c(-c5ccncc5)nc5ccccc54)CC3)n2)cc1,-40.5,11.4,-40.1,12.9,55.5*,4.2,24.7*,46.6,4.4,1.0
COC(=O)[C@]12C[C@H](CC(=O)N3CCC(c4ccccc4)CC3)C(=O)N(CCC3=CCCCC3)C1=C[C@H](C(C)(C)C)O[C@@H]2C,/,-0.5,/,/,-34.5,/,/,/,/,/
CCCN1C(=O)/C(=C\C=C2/Sc3ccccc3N2CC)SC1=S,/,/,/,/,/,-11.7,/,/,/,/
Cc1ccc(C)c(NS(=O)(=O)c2ccc(NC(=O)CSc3ccc(Cl)cc3)cc2)c1,-13.3,16.7,-6.3,-1.6,-9.1,2.4,/,/,/,/
CCCCNc1c(-c2ccc(OC)c(SC3CCCCC3)c2)nc2cc(C)ccn12,-18.4,9.0,10.0,25.0,84.3*,/,40.1*,48.7*,4.2,10.2
